The results in this text go back to the array DNA melting data of Ke et al. (doi:10.1101/2024.01.08.574731).

Series [1] can be described thus: melting temperature; fluorescence melt of hairpins on a sequencing array, two-state fit, raised by 9.35 °C to match UV melts. The conditions noted are these: sodium 0.088 M. Put shortly:
(§1)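 In 50 mM Na-HEPES pH 8.0 containing 25 mM NaCl, hairpins from the library on a sequenced MiSeq flow cell were imaged for Cy3 fluorescence at 2.5 °C steps up to 60 °C, with Cy3 and quencher oligos annealed. After normalisation to pre-quench Cy3 and to control constructs, two-state fits with bootstrapping gave melting temperature and folding enthalpy. Four replicates were combined by inverse-variance weighting, and fitted temperatures were shifted up by 9.35 °C to match UV melts.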

Series [2] is described as follows: folding enthalpy; higher = less favourable; fluorescence melt of hairpins on a sequencing array, two-state fit. The note with it: sodium 0.088 M. Summed up: as §1

Turning to GCGTAGCTACGC ((((....)))), the Tm in series [1] amounted to 68.1 °C. Further, the folding enthalpy in series [2] was -12.6 kcal/mol.

Consider GCGTAGGGAAACCTGTGC ((..(((....)))..)), for which the Tm in series [1] stood at 37.4 °C. In addition, the folding enthalpy in series [2] is -14.2 kcal/mol.

Take GCGTAGTACGC ((((...)))): the Tm in series [1] turned out to be 53.1 °C. In series [2], the folding enthalpy was -20.8 kcal/mol.

For GCGTAGTGACGC ((((....)))), the Tm in series [1] was 53.7 °C. The folding enthalpy in series [2] is -15.4 kcal/mol.

As for GCGTATAGACGC ((((....)))), the Tm in series [1] is 50.3 °C. In series [2], the folding enthalpy was -24.6 kcal/mol.

As to GCGTATCGAAAGATCCGC (((.(((....))).))), the Tm in series [1] was determined as 50.2 °C. For the same sequence, in series [2], the folding enthalpy is -38.1 kcal/mol.

In the case of GCGTATGGAAACGTACGC (((((.(....).))))), the Tm in series [1] worked out at 54.7 °C. Further, the folding enthalpy in series [2] was -48 kcal/mol.

For the sequence GCGTCAACACGC ((((....)))), the Tm in series [1] was determined as 48.5 °C. Further, the folding enthalpy in series [2] was -21.8 kcal/mol.

Turning to GCGTCACGAAAGTGCCGC (((.(((....))).))), in series [1], the Tm came out at 59.6 °C. Besides, the folding enthalpy in series [2] is -46.1 kcal/mol.

Consider GCGTCAGGAAACTGATGC ((.((((....)))).)), for which the Tm in series [1] is 54.5 °C. Also, the folding enthalpy in series [2] is -43.6 kcal/mol.

GCGTCCCGAAAGGGTCGC (((.(((....))).))): the Tm in series [1] worked out at 67.8 °C. For the same sequence, the folding enthalpy in series [2] is -36.9 kcal/mol.

For GCGTCCGAAAGGAATCGC ((((((....)))..))), the Tm in series [1] was found to be 47.8 °C. Further, the folding enthalpy in series [2] was -22.6 kcal/mol.

For GCGTCCGCGAAAGCGCGC (((..(((....)))))), the Tm in series [1] was found to be 53.5 °C. Also, the folding enthalpy in series [2] is -16.9 kcal/mol.

For the sequence GCGTCCGGAAACAGACGC (((((.(....).))))), the Tm in series [1] amounted to 54 °C. For the same sequence, the folding enthalpy in series [2] is -36.1 kcal/mol.

Regarding GCGTCCTCACGC ((((....)))), the Tm in series [1] worked out at 50.9 °C. Besides, the folding enthalpy in series [2] was -24.3 kcal/mol.

In the case of GCGTCCTGACGC ((((....)))), the Tm in series [1] is 59.9 °C. Besides, the folding enthalpy in series [2] is -35.1 kcal/mol.

With GCGTCGCGAAAGCAAGGC ((.(.((....)).).)), the Tm in series [1] turned out to be 43.8 °C. Besides, the folding enthalpy in series [2] is -17.1 kcal/mol.

GCGTCGCGAAAGCACCGC (((..((....))..))): in series [1], the Tm stood at 53.9 °C. Further, the folding enthalpy in series [2] is -20.8 kcal/mol.

As to GCGTCGCGAAAGCATCGC (((..((....))..))), the Tm in series [1] turned out to be 53.8 °C. In addition, the folding enthalpy in series [2] is -17.9 kcal/mol.

As for GCGTCGCGAAAGCCAAGC ((.(.((....)).).)), the Tm in series [1] turned out to be 48.1 °C. For the same sequence, the folding enthalpy in series [2] is -20.1 kcal/mol.

Regarding GCGTCGCGAAAGCGCGGC ((..(((....)))..)), the Tm in series [1] was found to be 61.1 °C. The folding enthalpy in series [2] was -12.6 kcal/mol.

GCGTCGCGAAAGCGTAGC ((..(((....)))..)): in series [1], the Tm came to 58.6 °C. In addition, the folding enthalpy in series [2] is -20.8 kcal/mol.

As for GCGTCGGAACGC ((((....)))), in series [1], the Tm was found to be 52 °C. Moreover, the folding enthalpy in series [2] is -16.8 kcal/mol.

In the case of GCGTCGGACGC ((((...)))), the Tm in series [1] is 51.7 °C. The folding enthalpy in series [2] was -24.1 kcal/mol.

Consider GCGTCGGCACGC ((((....)))), for which, in series [1], the Tm amounted to 56.4 °C. Besides, the folding enthalpy in series [2] is -10.7 kcal/mol.

On to GCGTCGGGAAACCGATGC ((.((((....)))).)), for which the Tm in series [1] was found to be 65 °C. The folding enthalpy in series [2] was -34 kcal/mol.

With GCGTCGGGAAACTGACGC (((((.(....).))))), the Tm in series [1] was determined as 65.3 °C. Further, in series [2], the folding enthalpy was -49.8 kcal/mol.

Turning to GCGTCGTCACGC ((((....)))), the Tm in series [1] worked out at 51.8 °C. The folding enthalpy in series [2] was -22.4 kcal/mol.

Turning to GCGTCTACACGC ((((....)))), the Tm in series [1] worked out at 51.4 °C. The folding enthalpy in series [2] is -25.9 kcal/mol.

In the case of GCGTCTATACGC ((((....)))), the Tm in series [1] was determined as 54.6 °C. Further, in series [2], the folding enthalpy was -25 kcal/mol.

As for GCGTCTGCGAAAGCACGC (((..(((....)))))), in series [1], the Tm stood at 52.3 °C. In addition, the folding enthalpy in series [2] is -18.5 kcal/mol.

As for GCGTCTGGAAACAGACAC (.(((((....))))).), the Tm in series [1] worked out at 42.7 °C. In addition, in series [2], the folding enthalpy is -12.8 kcal/mol.

Take GCGTCTGGAAACGGATGC ((.((.(....).)).)): the Tm in series [1] came to 44.4 °C. In series [2], the folding enthalpy was -35.5 kcal/mol.

In the case of GCGTCTTCACGC ((((....)))), the Tm in series [1] worked out at 51.4 °C. Moreover, the folding enthalpy in series [2] is -26.9 kcal/mol.

Turning to GCGTCTTTACGC ((((....)))), in series [1], the Tm stood at 53.2 °C. The folding enthalpy in series [2] was -27.9 kcal/mol.

Regarding GCGTGAAAACGC ((((....)))), the Tm in series [1] stood at 58.5 °C. Moreover, the folding enthalpy in series [2] is -32.6 kcal/mol.

For GCGTGACACGC ((((...)))), in series [1], the Tm is 56.8 °C. Further, the folding enthalpy in series [2] was -22.1 kcal/mol.

Turning to GCGTGACTACGC ((((....)))), the Tm in series [1] turned out to be 59.4 °C. The folding enthalpy in series [2] is -27.2 kcal/mol.
